Test results taken from ChEMBL document CHEMBL1146019, “Structure-based design of novel HIV-1 protease inhibitors to combat drug resistance” (J Med Chem, 2006).

Legend:
[1] = system: Human immunodeficiency virus 1; assay: Antiviral activity against multi drug-resistant HIV1 G variant in human PHA-PBMC cells; format: functional, organism-based; conditions: Human immunodeficiency virus 1, PBMC
Summary of the method: (§1)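 PHA-activated peripheral blood mononuclear cells (1 × 10⁶/mL) infected with 50 TCID₅₀ of each isolate and cultured with or without drug in 10-fold serial dilutions. On day 7, p24 Gag protein in the supernatant was measured by automated chemiluminescent enzyme immunoassay. IC₅₀ was the concentration suppressing p24 production by 50% relative to drug-free control cultures. Assays were run in triplicate.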

[2] = system: Human immunodeficiency virus 1; assay: Antiviral activity against HIV1 LAI isolate in human PHA-PBMC cells; format: functional, organism-based; conditions: Human immunodeficiency virus 1, PBMC
Summary of the method: as §1, with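 “PBMC” for “peripheral blood mononuclear cells”, “were exposed to” for “infected with”, “7, supernatant” for “7,”, “Gag” for “Gag protein in the supernatant”, “by” for “by automated”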

[3] = system: Human immunodeficiency virus 1; assay: Antiviral activity against multi drug-resistant HIV1 TM variant in human PHA-PBMC cells; format: functional, organism-based; conditions: Human immunodeficiency virus 1, PBMC; summary of the method: as §1
[4] = system: Human immunodeficiency virus 1; assay: Antiviral activity against multi drug-resistant HIV1 C variant in human PHA-PBMC cells; format: functional, organism-based; conditions: Human immunodeficiency virus 1, PBMC; summary of the method: as §1
[5] = system: Human immunodeficiency virus 1; assay: Antiviral activity against multi drug-resistant HIV1 K variant in human PHA-PBMC cells; format: functional, organism-based; conditions: Human immunodeficiency virus 1, PBMC; summary of the method: as §1
[6] = system: Human immunodeficiency virus 1; assay: Antiviral activity against multi drug-resistant HIV1 ES variant in human PHA-PBMC cells; format: functional, organism-based; conditions: Human immunodeficiency virus 1, PBMC; summary of the method: as §1
[7] = system: Human immunodeficiency virus 2; assay: Antiviral activity against HIV2 EHO isolate in human MT2 cells; format: functional, organism-based; conditions: Human immunodeficiency virus 2, MT2
Summary of the method: (§2)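 MT-2 cells (2 × 10⁴/mL) were infected with 100 TCID₅₀ of virus and incubated with various drug concentrations at 37 °C for 7 days. MTT was then added for 2 h at 37 °C, formazan was dissolved in acidified 2-propanol with 4% Triton X-100, and optical density was read. Assays were run in duplicate or triplicate.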

[8] = system: Human immunodeficiency virus 1; assay: Antiviral activity against multi drug-resistant HIV1 EV variant in human PHA-PBMC cells; format: functional, organism-based; conditions: Human immunodeficiency virus 1, PBMC; summary of the method: as §1
[9] = system: Human immunodeficiency virus 1; assay: Antiviral activity against HIV1 LAI isolate in human MT2 cells; format: functional, organism-based; conditions: Human immunodeficiency virus 1, MT2; summary of the method: as §2
[10] = system: Human immunodeficiency virus 1; assay: Antiviral activity against multi drug-resistant HIV1 ET variant in human PHA-PBMC cells; format: functional, organism-based; conditions: Human immunodeficiency virus 1, PBMC; summary of the method: as §1
[11] = system: Human immunodeficiency virus 1; assay: Antiviral activity against HIV1 BA-L isolate in human PHA-PBMC cells; format: functional, organism-based; conditions: Human immunodeficiency virus 1, PBMC
Summary of the method: as §1, with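 “PBMC” for “peripheral blood mononuclear cells”, “were exposed to” for “infected with”, “7, supernatant” for “7,”, “Gag” for “Gag protein in the supernatant”, “by” for “by automated”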

[12] = system: Human immunodeficiency virus 1; assay: Antiviral activity against multi drug-resistant HIV1 B variant in human PHA-PBMC cells; format: functional, organism-based; conditions: Human immunodeficiency virus 1, PBMC; summary of the method: as §1
[13] = target: Human immunodeficiency virus type 1 protease (Human immunodeficiency virus 1, UniProt Q72874); assay: Inhibition of HIV1 protease
PBMC = assay: Cytotoxicity against human PHA-PBMC cells; format: functional
MT2 = assay: Cytotoxicity against human MT2 cells; format: functional

Row | SMILES | IC50 [1] [nM] | IC50 [2] [nM] | IC50 [3] [nM] | IC50 [4] [nM] | IC50 [5] [nM] | IC50 [6] [nM] | IC50 [7] [nM] | IC50 [8] [nM] | IC50 [9] [nM] | IC50 [10] [nM] | IC50 [11] [nM] | IC50 [12] [nM] | Ki [13] [nM] | CC50 (PBMC) [nM] | CC50 (MT2) [nM]
1 | CC(C)(C)NC(=O)[C@@H]1C[C@@H]2CCCC[C@@H]2CN1C[C@@H](O)[C@H](Cc1ccccc1)NC(=O)[C@H](CC(N)=O)NC(=O)c1ccc2ccccc2n1 | 59 | 14 | 250 | 100 | 20 | > 1000 | 1.9 | > 1000 | 24 | 17 | 18 |  |  |  | 
2 | CC(C)CN(C[C@@H](O)[C@H](Cc1ccccc1)NC(=O)O[C@H]1CCOC1)S(=O)(=O)c1ccc(N)cc1 | 310 | 34 | 220 | 300 | 68 | > 1000 | 440 | > 1000 | 24 | 23 | 29 | 290 |  |  | 
3 | CC(C)CN(C[C@@H](O)[C@H](Cc1ccccc1)NC(=O)O[C@H]1CO[C@H]2OCC[C@H]21)S(=O)(=O)c1ccc(N)cc1 | 3.7 |  | 3.5 | 3.5 | 3 |  |  |  |  |  |  | 10.2 |  |  | 
4 | CC(C)CN(CC(O)C(Cc1ccccc1)NC(=O)O[C@@H]1C[C@@H]2CCO[C@@H]2C1)S(=O)(=O)c1ccc(N)cc1 (some centres not stated) |  |  |  |  |  |  |  |  | 8 |  |  |  | 0.14 |  | 
5 | CC(C)CN(CC(O)C(Cc1ccccc1)NC(=O)O[C@H]1C[C@H]2CCC[C@H]2C1)S(=O)(=O)c1ccc(CO)cc1 (some centres not stated) |  |  |  |  |  |  |  |  | > 1000 |  |  |  | 5.3 |  | 
6 | CC(C)CN(CC(O)C(Cc1ccccc1)NC(=O)O[C@@H]1C[C@@H]2CCO[C@@H]2C1)S(=O)(=O)c1ccc(CO)cc1 (some centres not stated) | 20 | 1.8 | 4 | 5 | 3 | 31 | 21 | 52 | 1.8 | 3 | 2 | 15 |  | > 100000 | > 100000
7 | CC(C)(C)NC(=O)[C@@H]1CN(Cc2cccnc2)CCN1C[C@@H](O)C[C@@H](Cc1ccccc1)C(=O)N[C@H]1c2ccccc2C[C@H]1O | 500 | 32 | > 1000 | 500 | 260 | > 1000 | 13 | > 1000 | 26 | 30 | 24 | > 1000 |  |  | 
8 | Cc1c(O)cccc1C(=O)N[C@@H](CSc1ccccc1)[C@H](O)CN1C[C@H]2CCCC[C@H]2C[C@H]1C(=O)NC(C)(C)C | 170 | 14 | > 1000 | 310 | > 1000 | > 1000 | 20 | > 1000 | 10 | 32 | 7 | > 1000 |  |  | 
9 | CC(C)c1nc(CN(C)C(=O)N[C@H](C(=O)N[C@@H](Cc2ccccc2)C[C@H](O)[C@H](Cc2ccccc2)NC(=O)OCc2cncs2)C(C)C)cs1 [RITONAVIR] | > 1000 | 43 | > 1000 | > 1000 | 57 | > 1000 | 290 | > 1000 | 34 | 15 | 36 | > 1000 |  |  | 
